Reference: ChEMBL document CHEMBL2390862, “Enmein-type diterpenoid analogs from natural kaurene-type oridonin: Synthesis and their antitumor biological evaluation” (Eur J Med Chem, 2013)

Key:
Assay type in all cases: functional, cell-based
[1] = Cytotoxicity against human CaEs17 cells after 72 hrs by MTT assay; settings: CaEs17, 72 h
How it was run: (§1)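 K562, CaEs-17, Bel-7402 and MGC-803 cells in log phase seeded at 5 × 10⁴ cells/mL, incubated with or without test compounds at 37 °C, 5% CO₂; after 72 h MTT (5 mg/mL stock) added for 4 h, formazan dissolved in DMSO, OD read at 490 nm. Negative reference 0.1% DMSO, Taxol positive control. IC50 as mean ± S.D. of three independent experiments.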

MGC-803 = test: Cytotoxicity against human MGC803 cells after 72 hrs by MTT assay; settings: MGC-803, 72 h; how it was run: as §1
K562 = test: Cytotoxicity against human K562 cells after 72 hrs by MTT assay; settings: K562, 72 h; how it was run: as §1
Bel-7402 = test: Cytotoxicity against human Bel7402 cells after 72 hrs by MTT assay; settings: Bel-7402, 72 h; how it was run: as §1

| Structure (SMILES) | IC50 [1] | IC50 (MGC-803) | IC50 (K562) | IC50 (Bel-7402) |
| --- | --- | --- | --- | --- |
| C=C1C(=O)[C@@]23C(=O)O[C@H]4CCC(C)(C)[C@H]5[C@H](O)OC[C@@]45[C@@H]2CC[C@@H]1[C@H]3OC(C)=O | 1.59 µM | 1.99 µM | 1.11 µM | 1.97 µM |
| C=C1C(=O)[C@@]23C(=O)O[C@H]4CCC(C)(C)[C@H]5[C@H](O)OC[C@@]45[C@@H]2CC[C@@H]1[C@H]3O | – | 14.2 µM | – | – |
| C=C1C(=O)[C@@]23C(=O)O[C@H]4CCC(C)(C)[C@H]5[C@H](O)OC[C@@]45[C@@H]2CC[C@@H]1[C@H]3OC(=O)c1ccc(C(F)(F)F)cc1 | 0.76 µM | 0.96 µM | 0.37 µM | 1.27 µM |
